# Results pooled from the literature.
# Lines come from different studies, so protocols differ.
SMILES,assay,system,setting,solubility
Fc1ccc(-c2nc3c(N4CCN5CCC4CC5)nccc3[nH]2)cc1F,shake flask,aqueous buffer,pH 6.5,> 200 µM
Clc1ccc2c(c1)nc(NCc1ccccn1)n2Cc1ccccc1,shake flask,aqueous buffer,"20 h, pH 6.5, 25 °C",15 µM
Nc1cccc(S(=O)(=O)N2CCN(S(=O)(=O)c3ccc4c(c3)OCCO4)CC2)c1,,aqueous buffer,,4.1 µg/mL
COc1cccc2c(NCc3ccccc3)nc(-n3c(=O)oc4ccccc43)nc12,,aqueous buffer,pH 5,0.02 µg/mL
COc1cccc2c(-c3ccccc3)cc(-c3ccc(-c4ccc(C(=O)O)cc4)[nH]3)nc12,,PBS,pH 7.4,0.26 µM
Brc1ccc2c(c1)nc(C1CCNCC1)n2Cc1ccccc1,shake flask,aqueous buffer,"20 h, pH 6.5, 25 °C",110 µM
O=C(NCCN1CCCC1)c1cc(-c2ccc(CN3CCOCC3)cc2)nc2ccc(F)cc12.O=C(O)C=CC(=O)O,,simulated gastric fluid,"pH 2, 37 °C, acidic",> 6490 µM
COc1ccc(Nc2nc(NCc3ccccc3)c3ccccc3n2)cc1F,,aqueous buffer,pH 6.2,0.03 µg/mL
O=C(Nc1c2c(cc3c1CCC3)CCC2)NS(=O)(=O)/C=C/c1nccs1,,water,"24 h, 37 °C",11.2 µg/mL
CCn1c(-c2nc3ccc(C(=O)N4CCCC(N)C4)cc3n2C)cc2ccccc21 (stereo not shown),,aqueous buffer,,243 µM
COc1c(N2CCNC(C)C2)c(F)cc2c(=O)c(C(=O)NCCCN(C)C)cn(C3CC3)c12 (racemic),,water,,72000 µM
CCCCCCN1CCCC1=O,,PBS,"48 h, pH 7.4, 25 °C",79000 µM
Cc1ccc(F)cc1Nc1nc(NCc2ccccc2)c2ccccc2n1,,aqueous buffer,pH 7.4,0.04 µg/mL
COc1cccc(OC)c1-c1nc(C(=O)N[C@@H](CC(C)C)C(=O)O)cn1-c1cccc2ccccc12,,aqueous buffer,pH 7.4,> 145 µg/mL
N=C(N)NCc1ccc(NC(=O)C23CCC(C(=O)Nc4ccc(C5=CCN(C(=N)N)CC5)cc4)(CC2)CC3)cc1,shake flask,aqueous buffer,pH 7.4,46 µg/mL
Cc1cc2c(cc1C)[n+](Cc1ccc3ccccc3n1)cn2Cc1ccc2ccccc2n1.[Cl-],,water,,> 500 µg/mL
Cc1ccc(S(=O)(=O)NCc2ccc(C(=O)NCCN(Cc3ccccc3)C(C)C)cc2)cc1,,aqueous buffer,pH 7.4,0.79 µg/mL
CC(C)(C)n1nc(-c2cnc3cc(F)ccc3c2)c(C(N)=O)c1N,,PBS,"pH 6.5, 25 °C",> 100 µM
O=C(O)Cc1ccccc1Nc1c(Cl)cccc1Cl,,PBS,pH 7.4,1940 µg/mL
CCOc1nc2nc(C)cc(Nc3ccc(C(F)(F)F)cc3)n2n1,nephelometry,aqueous buffer,pH 6.5,19 to 37 µM
OCCOc1cccc2c(NCc3ccccc3)nc(N3CCOc4ccccc43)nc12,,aqueous buffer,pH 6.2,0.48 µg/mL
Cc1nccn1CC1CCc2c(c3ccccc3n2C)C1=O (stereo not shown),,PBS,"24 h, pH 7.4, 25 °C",93 µM
O=C(Nc1c(F)cccc1C(=O)O)c1ccc(-c2ccccc2)cc1,shake flask,aqueous buffer,"24 h, pH 6.5, 25 °C",80 µM
CC(C)(C)n1nc(-c2ccc3nc(OC4CCC4)ccc3c2)c(C(N)=O)c1N,,PBS,"pH 6.5, 25 °C",80.6 µM
c1ccc(CNc2nc(N3CCOc4ccccc43)nc3ccccc23)cc1,,aqueous buffer,pH 5,25.2 µg/mL
COc1ccc2c(c1)c(CC(=O)O)c(C)n2C(=O)c1ccc(Cl)cc1,,PBS,"20 h, pH 7.4, 20 °C",246 µg/mL
NC(=O)c1ccc(N(Cc2ccc(C3CCCCC3)cn2)C(=O)[C@H]2CCN2S(=O)(=O)c2c(F)c(F)c(F)c(F)c2F)cc1O,,simulated gastric fluid,,107 µg/mL
Cc1ccc(Nc2nc(NCc3ccccc3)c3ccccc3n2)cc1F,,aqueous buffer,pH 6.2,0.04 µg/mL
CCC(F)(F)c1nc2nc(C)cc(Nc3ccc(C(F)(F)F)cc3)n2n1,nephelometry,aqueous buffer,pH 6.5,17 to 34 µM
O=C(/C=C/c1ccc(CN(CCO)CCc2c[nH]c3ccccc23)cc1)NO,HPLC,water,"48 h, pH 6, 25 °C",8 µg/mL
COc1cc(OC)cc(N(CCNC(C)C)c2ccc3ncc(-c4cnn(C)c4)nc3c2)c1,,aqueous buffer,pH 3.96,23200 µg/mL
Cl.Clc1ccc2c(c1)nc(NCCNCc1ccccc1)n2Cc1ccccc1,shake flask,aqueous buffer,"20 h, pH 6.5, 25 °C",25 µM
O=C(c1ccccn1)N(Cc1cccs1)C1(C(=O)NC2CCCCC2)CCCCC1,,aqueous buffer,pH 5,5.7 µg/mL
CC(=O)N1CCN(c2ccc(OCC3COC(Cn4ccnc4)(c4ccc(Cl)cc4Cl)O3)cc2)CC1 (stereo not shown),,PBS,pH 7.4,55.6 µM
CCc1nc2nc(C)cc(Nc3ccc(Cl)cc3)n2n1,nephelometry,aqueous buffer,pH 6.5,170 to 350 µM
CC(=O)c1cccc(OCc2cc(C(=O)N(C)[C@@H](C)c3ccccn3)no2)c1,,PBS,,96 µM
C[C@]12CCCN1CC1=NNC(=O)c3cc(F)cc4[nH]c2c1c34,,ethanol,,49000 µg/mL
CN1CCN(CC2CCN(c3cccc4[nH]c(-c5cc(F)cc(F)c5)nc34)CC2)CC1,shake flask,aqueous buffer,pH 6.5,> 200 µM
CCCCOC(=O)c1ccc(N)cc1,,PBS,pH 7.4,226 µg/mL
O=C(Nc1cc(F)c(F)c(F)c1)c1ccc(F)c(S(=O)(=O)NCc2cccc(B(O)O)c2)c1,,aqueous buffer,pH 2,174 µg/mL
CCOc1ccc2cc(-c3nn(CC4CC4)c(N)c3C(N)=O)ccc2n1,,PBS,"pH 6.5, 25 °C",10.9 µM
CN1CCC(N2CCN(c3nccc4[nH]c(-c5ccc(F)c(F)c5)nc34)CC2)CC1,shake flask,aqueous buffer,pH 6.5,> 200 µM
CC(C)CC(=O)N1CCC[C@H](COc2cccc3c2C(N)=NS(=O)(=O)[N-]3)C1.[Na+],,ethanol,,217000 µM
Clc1ccc2c(nc(N3CCNCC3)n2Cc2ccccc2)c1Br,shake flask,aqueous buffer,"20 h, pH 6.5, 25 °C",50 µM
c1ccc(CNc2nc(N3CCNc4ccccc43)nc3ccccc23)cc1,,aqueous buffer,pH 7.4,0.02 µg/mL
COC(=O)C1=C(C)NC(C)=C(C(=O)OCCN(C)Cc2ccccc2)C1c1cccc([N+](=O)[O-])c1 (stereo not shown),,FaSSIF,"24 h, pH 7.4, 37 °C",227 µg/mL
Cc1cc(Nc2ccc(S(F)(F)(F)(F)F)cc2)n2nc(C(C)(F)F)nc2n1,nephelometry,aqueous buffer,pH 6.5,30 to 60 µM
CCOc1ccc2cc(-c3nn(C(C)C)c(N)c3C(N)=O)ccc2n1,,PBS,"pH 6.5, 25 °C",> 100 µM
COc1cc(/C=C/C(=O)CC(=O)/C=C/c2ccc(O)c(OC)c2)ccc1O,absorbance,water,,0.56 µg/mL
COc1cccc(OC)c1-c1nc(C(=O)N[C@@H](CC(C)C)C(=O)O)cn1-c1ccnc2cc(Cl)ccc12,,aqueous buffer,pH 7.4,> 52 µg/mL
CC(C)C[C@H](NC(=O)[C@H](Cc1ccccc1)NC(=O)c1cnccn1)B(O)O,nephelometry,aqueous buffer,pH 6.8,50 µM
O=C(Nc1ccc(S(=O)(=O)N2CCC(Cl)CC2)cc1)c1ccc([N+](=O)[O-])o1,,aqueous buffer,pH 6.2,9.2 µM
CCOc1ccc2cc(-c3nn(C4CCCCC4)c(N)c3C(N)=O)cnc2c1,,PBS,"pH 6.5, 25 °C",34.3 µM
CCC(=O)O[C@]1(C(=O)SCF)[C@H](C)C[C@H]2[C@@H]3C[C@H](F)C4=CC(=O)C=C[C@]4(C)[C@@]3(F)[C@@H](O)C[C@@]21C,,FaSSIF,,3.12 µM
Cc1c(F)cccc1Nc1nc(NCc2ccccc2)c2ccccc2n1,,aqueous buffer,pH 5,8.4 µg/mL
